Assay [1] has as its target T1, Galanin receptor type 2 (Homo sapiens, UniProt O43603).
T1 sequence (O43603 whole entry): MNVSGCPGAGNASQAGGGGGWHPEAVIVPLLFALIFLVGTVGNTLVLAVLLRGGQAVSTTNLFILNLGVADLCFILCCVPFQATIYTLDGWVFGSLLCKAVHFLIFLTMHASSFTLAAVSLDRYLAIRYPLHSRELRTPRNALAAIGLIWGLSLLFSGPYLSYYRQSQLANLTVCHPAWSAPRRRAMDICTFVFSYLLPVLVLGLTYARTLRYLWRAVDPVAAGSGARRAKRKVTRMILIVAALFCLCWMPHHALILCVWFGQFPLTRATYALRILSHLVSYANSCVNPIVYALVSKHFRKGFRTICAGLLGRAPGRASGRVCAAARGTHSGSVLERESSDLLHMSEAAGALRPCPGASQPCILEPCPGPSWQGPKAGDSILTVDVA
Put plainly: Displacement of [125I]galanin from GalR2 at 100 uM by gamma counting. A general note: Displacement assays read how much labelled ligand stays bound in the presence of the test substance.

Assay [2] has as its target T2, Galanin receptor type 1 (Homo sapiens, UniProt P47211).
T2 sequence (P47211 whole entry): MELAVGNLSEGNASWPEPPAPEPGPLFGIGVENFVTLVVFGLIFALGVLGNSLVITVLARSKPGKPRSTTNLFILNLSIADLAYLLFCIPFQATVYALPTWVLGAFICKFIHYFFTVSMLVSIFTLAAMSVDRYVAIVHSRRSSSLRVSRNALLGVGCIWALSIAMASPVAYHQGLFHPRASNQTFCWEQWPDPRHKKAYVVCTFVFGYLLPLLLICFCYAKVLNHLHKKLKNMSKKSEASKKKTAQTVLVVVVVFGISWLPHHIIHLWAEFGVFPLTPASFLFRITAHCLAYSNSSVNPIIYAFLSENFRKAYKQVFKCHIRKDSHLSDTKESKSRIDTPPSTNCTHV
Briefly: Displacement of [125I]galanin from GalR1 at 100 uM by gamma counting.

Assay [3] concerns the target T2, Galanin receptor type 1. Briefly: Displacement of [125I]galanin from GalR1 by gamma counting. The method in brief:
(§1)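 Full-curve competition over 10 nM–100 μM, with a rat galanin control on every plate. Compounds were diluted in 20% DMSO. Membranes were GalR1 2.5 μg or GalR2 5 μg, with 125I porcine galanin at 0.1 nM (GalR1) or 0.15 nM (GalR2), 1 h at room temperature. Filtration, washing and γ-counting followed. IC50 came from a nonlinear one-site competition fit, reported only when the curve bottom fell below 35% of total binding.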

The target in assay [4] is T3, Galanin receptor type 2 (Homo sapiens) (UniProt O43603).
T3 sequence (whole entry): T1 sequence (O43603 whole entry)
Put plainly: Displacement of [125I]galanin from GalR2 at 10 uM by gamma counting. The method in brief: (§2)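 Single-point screen at 1 and 10 μM, in duplicate, with two screens per receptor. Final 125I porcine galanin was 0.1 nM (GalR1) or 0.15 nM (GalR2). Incubation 1 h, room temperature. Filtration through PEI-treated glass fibre, cold PBS/Triton washes, γ-counting.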

For assay [5], the target named is T3, Galanin receptor type 2 (Homo sapiens). Put plainly: Displacement of [125I]galanin from GalR2 at 1 uM by gamma counting. The method in brief:
as §2

For assay [6], the target named is T1, Galanin receptor type 2. Briefly: Displacement of [125I]galanin from GalR2 by gamma counting. The method in brief:
as §1

pIC50: −log10 of the molar value.

Broadly, the pIC50 is the IC50 on a negative log10 scale, so that one unit is a factor of ten. The low end stands for a large IC50, the high end for a small IC50. As usually defined, the inhibition is the change of the read-out against control, counted positive when it falls. Read a high inhibition as a response far below the control.

As for `COc1ccc(Nc2nc(Nc3ccc(OC)c(F)c3)cc(N3CCCCC3C)n2)cc1` (centres undefined), the IC50 result at Galanin receptor type 2 [1] and at Galanin receptor type 1 [2] was “Not Active” each time.
For `FC(F)(F)Oc1ccc(Nc2cc(Nc3ccccc3)nc(N3CCCCC3)n2)cc1`, the IC50 entry at Galanin receptor type 2 [1] and on Galanin receptor type 1 [2] was “Not Active” throughout.
`COc1ccc(Nc2nc(Nc3ccc(OC)c(F)c3)cc(N3CCN(c4ncccn4)CC3)n2)cc1`: the IC50 result at Galanin receptor type 2 [1] is reported as “Not Active”. The compound further gave a pIC50 at Galanin receptor type 1 [3] of 5.42.
Turning to `COc1ccc(Nc2nc(NCC3CCCCC3)cc(Nc3ccc(OC)c(F)c3)n2)cc1`, the IC50 result at Galanin receptor type 2 [1] was “Not Active”. The compound further gave a pIC50 on Galanin receptor type 1 [3] of 5.42. Further, the inhibition in assay [4] and in assay [5] was above 50% throughout.
Turning to `COc1ccc(Nc2nc(Nc3ccc(OC)c(F)c3)cc(N3CCCC3)n2)cc1`, the IC50 entry on Galanin receptor type 2 [1] and on Galanin receptor type 1 [2] was “Not Active” in each case.
Take `COc1ccc(Nc2nc(Nc3ccc(OC)c(F)c3)cc(N3CCC(N4CCCCC4)CC3)n2)cc1`: the IC50 result on Galanin receptor type 2 [1] is on record as “Not Active”. At Galanin receptor type 1 [3], the pIC50 is 4.80.
`COc1ccc(Nc2nc(Nc3ccc(OC(F)F)cc3)cc(N3CCCCC3)n2)cc1`: the IC50 result at Galanin receptor type 2 [1] and at Galanin receptor type 1 [2] was “Not Active” in each case.
Take `COc1ccc(Nc2nc(Nc3ccc(OC)c(F)c3)cc(N3CCC(C)CC3)n2)cc1`: the IC50 entry on Galanin receptor type 2 [1] and at Galanin receptor type 1 [2] was “Not Active” throughout.
With `FC(F)Oc1ccc(Nc2cc(Nc3ccccc3)nc(N3CCCCC3)n2)cc1`, the IC50 entry at Galanin receptor type 1 [2] is given as “Not Active”. This compound also had a pIC50 at Galanin receptor type 2 [6] of 5.47. In addition, the inhibition in assay [4] and in assay [5] was above 50% in each case.
Take `COc1ccc(Nc2nc(Nc3cccc(F)c3C)cc(N3CCCCC3)n2)cc1`: the IC50 result on Galanin receptor type 1 [2] was “Not Active”. The same compound gave a pIC50 on Galanin receptor type 2 [6] of 6.42. Besides, the inhibition in assay [4] and in assay [5] was above 50% each time.
On to `Cc1ccc(C)c(Nc2cc(Nc3ccccc3)nc(N3CCCCC3)n2)c1`, for which, at Galanin receptor type 1 [2], the IC50 entry is recorded as “Not Active”. Moreover, on Galanin receptor type 2 [6], the pIC50 is 5.34. The inhibition in assay [4] and in assay [5] was above 50% in each case.
With `COc1ccc(Nc2nc(NCc3cccc(C(F)(F)F)c3)cc(N3CCCCC3)n2)cc1`, the IC50 result on Galanin receptor type 1 [2] is “Not Active”. Besides, the pIC50 at Galanin receptor type 2 [6] was 5.71. Further, the inhibition in assay [4] and in assay [5] was above 50% throughout.
